Assay outcomes (PubChem BioAssay)
Sampled rows, rich in hits. Any-hit rate of the full collection: about 4%.
NR3A LBD binder – binders of NR3A ligand-binding domain, primary screen, biophysical, differential scanning fluorimetry, uHTS. Glutamate receptor ionotropic, NMDA 3A (GRIN3A) ligand-binding domain. NR3A LBD differential scanning fluorimetry, Tm shift; 0% = protein alone, 100% = glycine-bound protein. Tm shift relative to glycine control, % at 25 µM. actives 2.5% (n = 340,000);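 active means melting temperature shift of at least 10% of the positive control shift, at one fixed dose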
Arr AP2 block – inhibitors of beta-arrestin/AP2 binding, primary screen, biochemical, GPCR trafficking, flow cytometry. beta-arrestin 1 C-terminal peptide binding to AP2 beta2-adaptin appendage (human). FITC-arrestin peptide / GST-AP2 beads; AP2 beta2 appendage carries R879A mutation. inhibition, % at 10 µM. actives 0.31% (n = 340,000). AID 504490, 2011;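 active means inhibition above a set limit, near 3 SD of compounds lacking own fluorescence, cut at about 54% in these data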
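system = GST-tagged AP2 beta2-adaptin appendage (R879A) on 4 µm glutathione beads | reagent = FITC-labelled arrestin peptide probe, 50 nM final | schedule = compound with beads 12 min RT, then probe 1 h RT | signal = HyperCyt-sampled flow cytometry, FL1 channel, ex 488/em 535 nm | read-out = percent response from loss of bead-bound FITC fluorescence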
hiPSC survival – enhancers of single-cell hiPSC survival, primary screen, ATPlite luminescence | 100% = ROCK inhibitor wells, 0% = DMSO | survival enhancement, % at 20 µM | actives 0.044% (n = 360,000) | AID 602274, 2012; in the data active means survival enhancement above about 18%;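 further: cells exposed to compounds for 16 hours before the ATP read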
Cardio protect – cardioprotection against H2O2-induced cell death, primary screen, uHTS, H9c2 cells, ATPLite luminescence; H9c2 cardiomyocytes, H2O2 injury protection, 2 h; AID 588492, 2011; actives 0.63% (n = 360,000); protection from H2O2 cell death, % at 20 µM;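 active means compounds giving at least 50% protection of heart cells from peroxide-induced death in the single-dose screen, raw or plate-pattern-corrected value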
SENP1 FRET inh – human SENP1 catalytic domain inhibitors, primary screen, biochemical, FRET, uHTS | Sentrin-specific protease 1 (Homo sapiens), Q9P0U3 | recombinant SENP1 catalytic domain, CyPet-SUMO1-YPet FRET cleavage | inhibition, % at 10 µM | actives 0.21% (n = 360,000) | AID 624204, 2012;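 active means inhibition at least 30% at 10 µM, raw YFP signal under a set limit, fluorescence ratio 0.5 to 1.5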
Target sequence (Q9P0U3 419-644 limits assumed): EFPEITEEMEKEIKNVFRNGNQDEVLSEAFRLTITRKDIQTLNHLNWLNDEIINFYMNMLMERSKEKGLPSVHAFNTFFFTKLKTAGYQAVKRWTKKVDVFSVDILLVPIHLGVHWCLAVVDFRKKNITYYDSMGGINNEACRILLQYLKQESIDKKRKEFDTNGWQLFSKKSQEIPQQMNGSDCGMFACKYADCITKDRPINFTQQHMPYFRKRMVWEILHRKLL
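Assay system: hSENP1 catalytic domain, recombinant. Amount: SENP1 enzyme, 20 pM final. Schedule: 50 min reaction, RT, dark. Technique: FRET, CFP and YFP emission. Control set: no-enzyme wells low, DMSO-plus-enzyme wells high control.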
FAS-TE inh – FAS thioesterase domain inhibitors, primary screen, biochemical, fluorescence intensity, uHTS; Fatty acid synthase (Homo sapiens), P49327; recombinant FAS-TE, OMFH fluorogenic substrate, fluorescence endpoint; inhibition, % at 15 µM; actives 0.67% (n = 360,000);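 active means compounds whose normalised, plate-corrected inhibition of enzyme fluorescence in the single-dose primary screen is 50% or more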
A number is an active result; - = inactive; . = no result given; ! = not confirmed by another sample.

SMILES	NR3A LBD binder	Arr AP2 block	hiPSC survival	Cardio protect	SENP1 FRET inh	FAS-TE inh
CC(=O)Nc1ccc2c(c1)OCO2	-	-	-	-	-	-
Cn1nc(-c2ccccc2F)c2cc(C(=O)Nc3ccc4c(c3)OCCO4)sc21	-	-	-	56	-	-
Cc1ccc(CNc2ccc3nnc(-c4ccccc4)n3n2)cc1	-	-	-	-	-	-
CC(=O)Nc1c(I)c(NC(C)=O)c(I)c(C(=O)O)c1I	12.9!	-	-	-	-	-
COc1ccc(Cl)cc1N/C(N)=N/c1nc(CSc2ccc(C)cc2)cc(=O)[nH]1	-	-	-	-	-	-
COc1cccc(C2CC3(CC(C)(C)NC(=S)N3)Oc3cc(O)ccc32)c1 (stereo not drawn)	-	-	-	-	-	-
COc1ccc(CN2C(=O)CN(S(C)(=O)=O)CC2(C)C(=O)NC(C)C)cc1 (stereo not drawn)	.	.	.	.	-	.
O=C1N=c2ccccc2=C1c1sc(=S)n(NC(=O)c2cccc(O)c2)c1O	-	-	-	-	-	-
CCOc1ccc(Br)cc1C(=O)Nc1ccc(C(=O)NCC(C)C)cc1	13	-	-	-	-	-
c1csc(C2Nc3ccccc3-c3nc4ccccc4n32)c1 (stereo not drawn)	24.3	-	-	-	-	-
Nc1ccccc1SCC(=O)Nc1nc(-c2ccccc2)cs1	11	-	-	-	-	-
COc1ccc(-c2cc(C(=O)N(C)Cc3nc4ccccc4c(=O)[nH]3)c3ccccc3n2)cc1OC	-	-	-	66	-	-
Cc1cc(C)cc(NC(=O)CSc2ccc(-c3ccccn3)nn2)c1	-	-	-	67	-	-
CC(C)n1c(O)c(/C=C2\C=Nc3ccccc32)sc1=Nc1ccccc1	25	-	-	-	-	-
O=C(Nc1ccc2ccccc2c1)c1ccccc1Cl	.	.	-	-	-	-
COc1ccc(O)c(-c2cc(-c3ccc(F)cc3)n[nH]2)c1	-	-	-	-	-	-
N#CC1(Nc2ccc([N+](=O)[O-])cc2)CCCC1	-	-	-	-	-	-
S=C(Nc1ccc(Oc2ccccc2)cc1)NC1CCCCCC1	11	-	-	-	-	-
COc1cc(C)ccc1S(=O)(=O)NC(=O)Cn1nnc(COc2ccc3c(c2)CCCC3)c1C	.	.	-	-	-	-
O=[N+]([O-])c1ccc(C=NN2CCCCCC2)cc1	-	-	-	-	-	-
CSc1ccc(Cn2c(C)c(C(=O)NCc3ccc4c(c3)OCCO4)sc2=O)cc1	.	.	-	-	-	-
CCNC(=O)Nc1nc2ccccc2s1	-	-	-	-	-	-
Cc1nc2c(C)cccc2cc1C(=O)N/N=C/c1cccnc1	14	-	-	-	-	-
C(=Nc1ccc(Nc2ccccc2)cc1)c1ccc2ccccc2c1	-	-	-	-	-	-
NC(=O)c1cccc(-c2ccnc3c2CC(C(=O)Nc2ccc(Cl)cc2)O3)c1 (stereo not drawn)	.	.	-	-	-	-
SMILES	NR3A LBD binder	Arr AP2 block	hiPSC survival	Cardio protect	SENP1 FRET inh	FAS-TE inh
COc1cc2oc3ccc(C#Cc4ccccn4)cc3c(=O)c2cc1OC	-	-	-	66.2	-	-
COc1ccc(C2CC(c3ccc(Cl)cc3)=NN2c2ccc(S(N)(=O)=O)cc2)cc1 (stereo not drawn)	36.8	-	-	-	-	-
O=[N+]([O-])c1cc(C(F)(F)F)ccc1NCCNC(=S)Nc1ccc(Cl)cc1	15.4	-	-	-	-	-
CCOc1ccccc1NC(=S)N1CCN(c2ccc(OC)cc2)CC1	10	-	-	-	-	-
Cc1ccc(S(=O)(=O)CCC(=O)OCC(=O)NCCc2ccccc2)cc1	15.5	-	-	-	-	-
CCc1nc2ccc(C(=O)N(C)CCCN(C)C)cn2c1N(C=O)CCC(C)C	.	.	-	-	-	-
CCCCOCCCNC(=O)C[C@@H]1C[C@@]2(C(=O)OC)CCCCC=C2N(Cc2ccco2)C1=O	.	.	-	.	-	-
O=C(c1ccco1)N1CCN(C(=O)c2cc(-c3ccncc3)nc3ccc(Br)cc23)CC1	-	-	-	53	-	-
Cc1ccc(O)c(-c2cc3ccccc3[nH]2)c1	22	-	-	-	-	-
CC(C)(C)c1cc(NCCCn2ccnc2)n2ncc(-c3ccc(Cl)cc3)c2n1	20	-	-	-	-	-
Cc1ccc(C(=O)O/N=C(\N)c2cccc([N+](=O)[O-])c2)cc1	12.9	-	-	-	-	-
COc1cccc(CN2CCC(C)(Oc3cccc(Cl)c3)C2)c1OC (stereo not drawn)	.	.	-	-	-	-
COc1cccc(C(=O)/C=C/Nc2ccc(S(=O)(=O)Nc3ncccn3)cc2)c1	-	-	-	-	-	-
Cc1nc2cc(NC(=O)c3ccc([N+](=O)[O-])s3)ccc2s1	24	-	-	-	-	-
COc1cc(C(=O)Nc2ccc(NC(=O)c3ccco3)nc2)cc(OC)c1OC	-	-	-	52	-	-
Clc1ccc(SCNc2ccccc2Cl)cc1	10	-	-	-	-	-
COC(=O)/C=C1/SC(=Nc2ccc(Cl)c(Cl)c2)NC1=O	18	-	-	-	-	-
COc1ccc(C2(c3ccc(OC)cc3)NC(=O)N(CC(=O)NCC(C)c3ccccc3)C2=O)cc1 (stereo not drawn)	25	-	-	-	-	-
Cc1cc(-c2ccccc2)nc(N/N=C/c2ccc(O)cc2)n1	-	-	-	-	-	-
COc1cc2oc3cc(C#Cc4ccc(N)cc4)ccc3c(=O)c2cc1OC	-	-	-	71.6	-	-
O=C(N/N=C/c1ccc(-c2ccc(S(=O)(=O)Nc3ncccn3)cc2)o1)c1cc2ccccc2cc1O	-	-	-	-	-	-
